hERG rescue = hERG rescue from dofetilide block, primary screen, cell-based, CHO-hERG, FluxOR thallium flux, dofetilide IC70; activation (rescue from dofetilide block), less the hit threshold, % at 10 µM; Voltage-gated inwardly rectifying potassium channel KCNH2 (Homo sapiens), Q12809; 0.51% of 310,000 active; dofetilide IC70 present;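 active means activation above the mean of controls blocked by dofetilide plus 5 SD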;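 further: thallium influx through hERG after potassium depolarization seen as dye fluorescence rise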
KCNQ1 act = potentiators or activators of KCNQ1 channel, primary screen, cell-based, thallium flux, high-throughput; B-score at 10 µM; Potassium voltage-gated channel subfamily KQT member 1 (Homo sapiens), P51787; 0.35% of 310,000 active; AID 2648, 2010; CHO-K1 KCNQ1, thallium flux FluxOR fluorescence; hits give high values;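 active means fluorescence ratio B-score, a plate-corrected score, at least three library SD, with initial intensity B-score within 5 SD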
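System: CHO-K1 cells stably expressing KCNQ1 / Medium: assay buffer for compound exposure, DMSO matched across wells / Reagent: thallium- and potassium-containing depolarizing buffer / Compound: one concentration, matched DMSO / Incubation: 20 min compound pretreatment at room temperature / Measured by: kinetic FluxOR fluorescence, 10 s baseline plus 110 s post-stimulus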
KCNK3 block = human KCNK3 channel inhibitors, primary screen, CHO cells, FluxOR thallium flux, B-score. 0.84% of 340,000 active. AID 602410, 2012. FluxOR fluorescence; hits give low values. B-score at 10 µM;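 active means B-score under library mean minus 4 SD, starting fluorescence ratio at most library mean plus 5 SD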;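 further: more negative B-score means stronger inhibition of thallium flux through KCNK3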
KCNK9 block = KCNK9 potassium channel inhibitors, primary screen, HEK293 cells, thallium flux. 1.2% of 310,000 active. Potassium channel subfamily K member 9 (Homo sapiens), Q9NPC2. AID 488922, 2010. B-score at 10 µM. FluxOR thallium flux fluorescence; hits give low values;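 active means ratio B-score over 3 SD below the library mean, with starting fluorescence within 5 SD of its mean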;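 further: negative B-score means less thallium flux so channel inhibition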
Kir21 block = inhibitors of mouse Kir2.1 inward-rectifier potassium channel | AID 1672, 2009 | 0.85% of 310,000 active | Inward rectifier potassium channel 2 (Mus musculus), P35561 | B-score at 10 µM | HEK293-Kir2.1, FluxOR thallium flux fluorescence; hits give low values;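 active means fluorescence ratio B-score at or below minus 3 SD of library scores, with starting-brightness B-score within 2 SD, cut at about -4.2 in these data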;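 further: channel flux triggered by added potassium and thallium sulfate stimulus; B-score of peak minus minimum fluorescence over baseline after thallium stimulus; more negative B-score means stronger Kir2.1 block with less thallium influx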
KCNQ1 inh = inhibitors of human KCNQ1 channel, primary screen, cell-based, thallium flux, high-throughput; AID 2642, 2010; CHO-K1 KCNQ1, FluxOR thallium flux fluorescence; hits give high values; 1.3% of 310,000 active; Potassium voltage-gated channel subfamily KQT member 1 (Homo sapiens), P51787; B-score at 10 µM;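 active means compounds whose thallium flux B-score, printed positive for inhibition, exceeds three library SD while starting fluorescence stays within three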;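 further: channel opened by potassium depolarization with thallium stimulus after 20 min compound exposure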
Active calls of the source: *; i = inactive; x = not tested or not shown. Most compounds without a hit are left out; they make up all but 3.7% or so of the library.

SMILES | hERG rescue | KCNQ1 act | KCNK3 block | KCNK9 block | Kir21 block | KCNQ1 inh
CCC(CC)NC(=O)c1ccccc1Oc1ccccc1 | -7.0 | i | i | i | -6.86* | i
CCOC(=O)c1c(N)sc(C(O)(C(F)(F)F)C(F)(F)F)c1-c1ccccc1 | -18.4 | i | i | -7.53* | -0.86 | i
O=C1ON=C(c2cccc([N+](=O)[O-])c2)/C1=C/c1ccc(O)cc1 | -25.4 | i | i | i | -6.76* | 7*
CCn1c(SCC(=O)N(Cc2ccccc2)C2CCS(=O)(=O)C2)nc2ccccc2c1=O (centres undefined) | -3.4 | i | i | i | 0.83 | i
Cc1ccc(CNC(=O)C(Cc2ccccc2)NS(=O)(=O)c2cccs2)cc1 (centres undefined) | -3.9 | i | i | i | 0.3 | i
CC1COCC(C)N1C1=C(Cl)C(=O)c2ccccc2C1=O (centres undefined) | x | x | -10* | x | x | x
CN1CCN(Cc2nc3c(c(=O)[nH]c(=O)n3C)n2Cc2c(F)cccc2Cl)CC1 | -12.9 | i | i | i | 0.22 | i
Cc1nn(CC(=O)NC(=O)NC2CCCCC2C)c(=O)c(C#N)c1C (centres undefined) | -23.1 | i | i | i | -0.18 | i
S=c1nc(-c2ccccc2)[nH]n1-c1ccccc1 | 14.9* | 74* | i | i | 0.92 | i
CC1CCC(C(C)C)C(OC(=O)C[n+]2cccc(C(N)=O)c2)C1 (centres undefined) | -5.6 | i | i | i | 1.93 | i
O=C(N/N=C/c1cccs1)c1ccc2c(c1)OCO2 | -3.5 | i | i | i | 0.55 | i
COc1ccc(/C=C2\C(=O)ON=C2c2ccccc2)cc1 | -6.1 | i | i | i | 0.11 | i
CNC(=S)NNC(=O)c1cccn(Cc2ccc(Cl)cc2Cl)c1=O | -16.2 | i | x | i | -0.16 | 7*
CCOc1ccc(C(=O)C(CCC(CN(C)C)C(=O)c2ccc(OCC)cc2)CN(C)C)cc1 (centres undefined) | -13.6 | 8* | i | i | -0.67 | i
Cc1ccc(-n2[nH]c(C)c(/C=N/Nc3ccc([N+](=O)[O-])cc3[N+](=O)[O-])c2=O)cc1 | -9.4 | i | i | i | 0.1 | 7*
Cn1c(O)c(N=Nc2nc(-c3ccccc3)cs2)c2ccccc21 | 35.0* | 60* | i | i | 1.42 | i
O=C(CN1CCN(Cc2ccccc2Cl)C1=O)N1CCCCCC1 | -6.9 | i | i | i | 0.05 | i
Cc1cc(Nc2ccc(Cl)cc2)nc(NCc2ccccc2)n1 | -18.1 | i | i | i | -6.99* | i
Cc1ccc(C)c(N2CCN(c3ncccc3[N+](=O)[O-])CC2)c1 | -15.1 | i | i | -6.63* | -0.29 | i
CN(c1ccccc1)S(=O)(=O)c1ccc(Cl)c(C(=O)Nc2nc3ccccc3[nH]2)c1 | -5.8 | i | i | -7.09* | -1.18 | i
COc1ccc2sc(C)[n+](C)c2c1 | 4.6* | i | i | i | 0.02 | i
O=C(CCc1nc2ccccc2c(=O)[nH]1)NNC(=O)COc1cccc(F)c1 | x | x | i | x | x | x
Oc1c(N=NC(=S)Nc2ccccc2F)c2ccccc2n1Cc1ccccc1F | 28.9* | 23* | i | i | -0.1 | i
Cc1cccc(Nc2nc(N)c([N+](=O)[O-])c(N3CC(C)CC(C)C3)n2)c1 (centres undefined) | -11.7 | i | i | i | -1.95 | i
O=C(Nc1nc(-c2cccs2)cs1)c1cccc(S(=O)(=O)N2CCCCC2)c1 | -10.2 | i | i | -6.64* | 0.8 | i
SMILES | hERG rescue | KCNQ1 act | KCNK3 block | KCNK9 block | Kir21 block | KCNQ1 inh
O=C(NNC(=S)NC(=O)c1sc2ccccc2c1Cl)c1ccc(Cl)cc1 | 43.8* | 62* | i | i | 0.21 | i
O=C(CN1CCN(S(=O)(=O)c2ccc3ccccc3c2)CC1)Nc1ccc2c(c1)CCC2 | -2.1 | i | i | i | 0.37 | i
Cc1cccc(C)c1NC(=O)Cn1cc(C=O)c2ccccc21 | -6.9 | i | i | i | 0.07 | i
CC(C)OC(=O)c1ccccc1C(=O)c1ccc(N)c([N+](=O)[O-])c1 | -6.8 | i | i | i | -5.29* | i
COC(=O)C1=C(C(=O)OC)[C@@H]2N(C)c3ccccc3[C@@]23C[C@@H](C(=O)OC)N(C(=O)c2ccc(Br)cc2)C3=N1 | -8.2 | 30* | i | i | -2.4 | i
COc1ccc(C=CC(=O)c2ccc(OC)c(OC)c2O)cc1OC | x | x | i | x | x | x
CN(c1ccccc1)c1nc(N)c([N+](=O)[O-])c(Nc2ccccc2F)n1 | -2.9 | i | i | -6.89* | -1.63 | i
CCOC(=O)c1c(NC(=O)c2nn(CC)cc2Br)c(C#N)cn1-c1ccccc1 | -5.0 | i | -10.8* | i | -0.78 | i
Oc1c(N=NC(=S)Nc2ccccc2F)c2ccccc2n1Cc1ccc(Cl)cc1 | 25.0* | 8* | i | i | 0.25 | i
CNc1cc(C)c(C#N)c2nc3ccccc3n12 | -1.6 | i | i | i | -0.62 | i
O=c1[nH]c2ccccc2c(O)c1-c1ccccc1 | -9.6 | i | i | i | -0.5 | i
Cc1ccccc1OCc1nc2ccccc2n1C | -13.1 | i | i | i | 0.04 | i
O=C(CCCCCN1C(=O)c2cccc3cccc(c23)C1=O)NCCO | -8.5 | i | i | i | -0.02 | i
CC(=O)c1cn(CCOc2ccccc2C)c2ccccc12 | -7.7 | i | i | i | -1.04 | i
CCOC(=O)/C(=N\Nc1ccccc1Cl)N1CCN(C)CC1 | -5.6 | i | i | i | -0.53 | i
CCOC(=O)C1CCCN(C(=O)c2ccc(Cn3c(=S)[nH]c4cc(C(=O)OC)ccc4c3=O)cc2)C1 (centres undefined) | 6.6* | i | i | i | 2.07 | i

Bioassay records (PubChem)
